# Data taken from ChEMBL document CHEMBL3853298, “Total synthesis and in vitro bioevaluation of clavaminols A, C, H & deacetyl clavaminol H as potential chemotherapeutic and antibiofilm agents” (Eur J Med Chem, 2016).
# Columns and labels:
# [1] = Cytotoxicity against human HeLa cells assessed as cell growth inhibition by MTT assay; type: functional, cell-based
# [2] = Cytotoxicity against human MCF7 cells assessed as cell growth inhibition by MTT assay; type: functional, cell-based
# Staphylococcus aureus [3] = experiment: Antibacterial activity against Staphylococcus aureus MTCC 96 after 24 hrs by well diffusion method; type: functional; conditions: MTCC 96, 24 h
# Procedure, shortened: (§1)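 Bacteria spread (0.1 mL suspension) on Mueller-Hinton agar; 6.0 mm wells loaded with compound over a 250 to 0.48 per-well dose range, methanol as negative control. Incubated 24 h at 37 °C. MIC taken as the lowest concentration still giving an inhibition zone. Duplicates, mean reported.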
# Bacillus subtilis [4] = experiment: Antibacterial activity against Bacillus subtilis MTCC 121 after 24 hrs by well diffusion method; type: functional; conditions: MTCC 121, 24 h; procedure, shortened: as §1
# Micrococcus luteus = experiment: Antibacterial activity against Micrococcus luteus MTCC 2470 after 24 hrs by well diffusion method; type: functional; conditions: MTCC 2470, 24 h; procedure, shortened: as §1
# Staphylococcus aureus [5] = experiment: Antibacterial activity against Staphylococcus aureus MLS16 MTCC 2940 after 24 hrs by well diffusion method; type: functional; conditions: MLS16 MTCC 2940, 24 h; procedure, shortened: as §1
# Raoultella planticola [6] = experiment: Antibacterial activity against Klebsiella planticola MTCC 530 after 24 hrs by well diffusion method; type: functional; conditions: MTCC 530, 24 h; procedure, shortened: as §1
# Escherichia coli [7] = experiment: Antibacterial activity against Escherichia coli MTCC 739 after 24 hrs by well diffusion method; type: functional; conditions: MTCC 739, 24 h; procedure, shortened: as §1
# Pseudomonas aeruginosa [8] = experiment: Antibacterial activity against Pseudomonas aeruginosa MTCC 2453 after 24 hrs by well diffusion method; type: functional; conditions: MTCC 2453, 24 h; procedure, shortened: as §1
# Candida albicans [9] = experiment: Antifungal activity against Candida albicans MTCC 227 after 24 hrs by well diffusion method; type: functional; conditions: MTCC 227, 24 h
# Procedure, shortened: (§2)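 Candida/Issatchenkia lawns (0.1 mL suspension) on Mueller-Hinton agar; 6.0 mm bored wells receive compound across a 250 to 0.48 per-well dose range, methanol as negative control. Plates kept 24 h at 30 °C. MIC is the lowest concentration producing a visible inhibition zone. Duplicate runs, mean values.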
# Candida albicans [10] = experiment: Antifungal activity against Candida albicans MTCC 183 after 24 hrs by well diffusion method; type: functional; conditions: MTCC 183, 24 h; procedure, shortened: as §2
# Candida albicans [11] = experiment: Antifungal activity against Candida albicans MTCC 854 after 24 hrs by well diffusion method; type: functional; conditions: MTCC 854, 24 h; procedure, shortened: as §2
# Candida albicans [12] = experiment: Antifungal activity against Candida albicans MTCC 1637 after 24 hrs by well diffusion method; type: functional; conditions: MTCC 1637, 24 h; procedure, shortened: as §2
# Candida albicans [13] = experiment: Antifungal activity against Candida albicans MTCC 3017 after 24 hrs by well diffusion method; type: functional; conditions: MTCC 3017, 24 h; procedure, shortened: as §2
# Candida albicans [14] = experiment: Antifungal activity against Candida albicans MTCC 3018 after 24 hrs by well diffusion method; type: functional; conditions: MTCC 3018, 24 h; procedure, shortened: as §2
# Candida albicans [15] = experiment: Antifungal activity against Candida albicans MTCC 3958 after 24 hrs by well diffusion method; type: functional; conditions: MTCC 3958, 24 h; procedure, shortened: as §2
# Candida albicans [16] = experiment: Antifungal activity against Candida albicans MTCC 7315 after 24 hrs by well diffusion method; type: functional; conditions: MTCC 7315, 24 h; procedure, shortened: as §2
# [Candida] aaseri [17] = Antifungal activity against Candida aaseri MTCC 1962 after 24 hrs by well diffusion method; type: functional; conditions: Yamadazyma aaseri, MTCC 1962, 24 h; procedure, shortened: as §2
# [18] = Antifungal activity against Candida glabrata MTCC 3019 after 24 hrs by well diffusion method; type: functional; conditions: Nakaseomyces glabratus; procedure, shortened: as §2
# [19] = Antifungal activity against Candida krusei MTCC 3020 after 24 hrs by well diffusion method; type: functional; conditions: Pichia kudriavzevii; procedure, shortened: as §2
# Bacillus subtilis [20] = experiment: Bactericidal activity against Bacillus subtilis MTCC 121 after 24 hrs; type: functional; conditions: MTCC 121, 24 h
# Procedure, shortened: (§3)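 Broth macrodilution in Mueller Hinton broth, compound serially diluted from 150 down to 0. Overnight bacterial culture added to a final 1.5 × 10^8 CFU/mL (0.5 McFarland), 24 h at 37 °C. Suspension then subcultured onto Mueller Hinton agar for 24 h at 37 °C. MBC is the lowest concentration killing the strain. Duplicates.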
# Staphylococcus aureus [21] = experiment: Bactericidal activity against Staphylococcus aureus MLS16 MTCC 2940 after 24 hrs; type: functional; conditions: MLS16 MTCC 2940, 24 h; procedure, shortened: as §3
# Escherichia coli [22] = experiment: Bactericidal activity against Escherichia coli MTCC 739 after 24 hrs; type: functional; conditions: MTCC 739, 24 h; procedure, shortened: as §3
# Candida albicans [23] = experiment: Fungicidal activity against Candida albicans MTCC 183 after 24 hrs; type: functional; conditions: MTCC 183, 24 h
# Procedure, shortened: (§4)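 Candida grown overnight in Mueller Hinton broth. Compound serially diluted in the same broth from 150 to 0 and inoculated to a final 1.5 × 10^8 CFU/mL (0.5 McFarland), then 24 h at 37 °C. Tube contents plated onto Mueller Hinton agar for 24 h at 37 °C. MFC is the lowest concentration killing the yeast. Duplicates.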
# Candida albicans [24] = experiment: Fungicidal activity against Candida albicans MTCC 227 after 24 hrs; type: functional; conditions: MTCC 227, 24 h; procedure, shortened: as §4
# Candida albicans [25] = experiment: Fungicidal activity against Candida albicans MTCC 1637 after 24 hrs; type: functional; conditions: MTCC 1637, 24 h; procedure, shortened: as §4
# Candida albicans [26] = experiment: Fungicidal activity against Candida albicans MTCC 3018 after 24 hrs; type: functional; conditions: MTCC 3018, 24 h; procedure, shortened: as §4
# Candida albicans [27] = experiment: Fungicidal activity against Candida albicans MTCC 3958 after 24 hrs; type: functional; conditions: MTCC 3958, 24 h; procedure, shortened: as §4
# Candida albicans [28] = experiment: Fungicidal activity against Candida albicans MTCC 4748 after 24 hrs; type: functional; conditions: MTCC 4748, 24 h; procedure, shortened: as §4
# Candida parapsilosis = experiment: Fungicidal activity against Candida parapsilosis MTCC 1744 after 24 hrs; type: functional; conditions: Lodderomyces parapsilosis, MTCC 1744, 24 h
# Procedure, shortened: (§5)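 Broth dilution in Mueller Hinton broth with serial compound concentrations from […]. Overnight Candida cultures added to a final 1.5 × 10^8 CFU/mL (0.5 McFarland). Incubated 24 h at 37 °C, then 10 µL of each tube plated on Mueller Hinton agar for 24 h at 37 °C. MFC taken as the lowest concentration that kills the strain. Run in duplicate.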
# [Candida] aaseri [29] = Fungicidal activity against Candida aaseri MTCC 1962 after 24 hrs; type: functional; conditions: Yamadazyma aaseri, MTCC 1962, 24 h; procedure, shortened: as §4
# Pichia kudriavzevii = experiment: Fungicidal activity against Candida krusei MTCC 3020 after 24 hrs; type: functional; conditions: MTCC 3020, 24 h; procedure, shortened: as §5
# Pichia sporocuriosa = experiment: Fungicidal activity against Issatchenkia hanoiensis MTCC 4755 after 24 hrs; type: functional; conditions: MTCC 4755, 24 h; procedure, shortened: as §5
# Staphylococcus aureus [30] = experiment: Antibiofilm activity against Staphylococcus aureus MTCC 96 incubated for 24 hrs under static condition by crystal violet staining-based assay; type: functional
# Procedure, shortened: (§6)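 Strains grown overnight in tryptone soy broth with 0.5% glucose. Compound (250 to 0) mixed with inoculum at 5 × 10^5 CFU/mL in polystyrene microtiter plates. Non-adherent cells washed off with PBS; wells stained with 0.1% crystal violet, dye solubilised in 95% ethanol, absorbance read at 540 nm. IC50 for 50% biofilm inhibition taken from dose-response curves. Triplicates, mean ± S.D.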
# Bacillus subtilis [31] = experiment: Antibiofilm activity against Bacillus subtilis MTCC 121 incubated for 24 hrs under static condition by crystal violet staining-based assay; type: functional; procedure, shortened: as §6
# Staphylococcus aureus [32] = experiment: Antibiofilm activity against Staphylococcus aureus MLS16 MTCC 2940 incubated for 24 hrs under static condition by crystal violet staining-based assay; type: functional; procedure, shortened: as §6
# Raoultella planticola [33] = experiment: Antibiofilm activity against Klebsiella planticola MTCC 530 incubated for 24 hrs under static condition by crystal violet staining-based assay; type: functional; procedure, shortened: as §6
# Escherichia coli [34] = experiment: Antibiofilm activity against Escherichia coli MTCC 739 incubated for 24 hrs under static condition by crystal violet staining-based assay; type: functional; procedure, shortened: as §6
# Pseudomonas aeruginosa [35] = experiment: Antibiofilm activity against Pseudomonas aeruginosa MTCC 2453 incubated for 24 hrs under static condition by crystal violet staining-based assay; type: functional; procedure, shortened: as §6
smiles,measurement,setting,value
CCCCCCCCC[C@H](O)[C@@H](C)N [CLAVAMINOL A],IC50,[1],15.4 µM
same,IC50,[2],18.2 µM
same,MIC,Staphylococcus aureus [3],7.8 µg/mL
same,MIC,Bacillus subtilis [4],7.8 µg/mL
same,MIC,Micrococcus luteus,1.9 µg/mL
same,MIC,Staphylococcus aureus [5],3.9 µg/mL
same,MIC,Raoultella planticola [6],15.6 µg/mL
same,MIC,Escherichia coli [7],7.8 µg/mL
same,MIC,Pseudomonas aeruginosa [8],7.8 µg/mL
same,MIC,Candida albicans [9],31.2 µg/mL
same,MIC,Candida albicans [10],31.2 µg/mL
same,MIC,Candida albicans [11],15.6 µg/mL
same,MIC,Candida albicans [12],31.2 µg/mL
same,MIC,Candida albicans [13],15.6 µg/mL
same,MIC,Candida albicans [14],15.6 µg/mL
same,MIC,Candida albicans [15],31.2 µg/mL
same,MIC,Candida albicans [16],15.6 µg/mL
same,MIC,[Candida] aaseri [17],62.5 µg/mL
same,MIC,[18],15.6 µg/mL
same,MIC,[19],7.8 µg/mL
same,MBC,Bacillus subtilis [20],15.6 µg/mL
same,MBC,Staphylococcus aureus [21],7.8 µg/mL
same,MBC,Escherichia coli [22],15.6 µg/mL
same,MFC,Candida albicans [23],62.5 µg/mL
same,MFC,Candida albicans [24],31.2 µg/mL
same,MFC,Candida albicans [25],62.5 µg/mL
same,MFC,Candida albicans [26],31.2 µg/mL
same,MFC,Candida albicans [27],62.5 µg/mL
same,MFC,Candida albicans [28],62.5 µg/mL
same,MFC,Candida parapsilosis,62.5 µg/mL
same,MFC,[Candida] aaseri [29],62.5 µg/mL
same,MFC,Pichia kudriavzevii,15.6 µg/mL
same,MFC,Pichia sporocuriosa,62.5 µg/mL
same,IC50,Staphylococcus aureus [30],4.2 µg/mL
same,IC50,Bacillus subtilis [31],4.3 µg/mL
same,IC50,Staphylococcus aureus [32],2.2 µg/mL
same,IC50,Raoultella planticola [33],8.6 µg/mL
same,INH,Escherichia coli [34],5.2 µg/mL
same,INH,Pseudomonas aeruginosa [35],3.6 µg/mL
